The source made the active and inactive calls. The rule behind the calls is not given here.
Experiments:
FaDu [1] = assay: Synergistic antiproliferative activity against human FADU cells assessed as fractional inhibition at 0.05 uM preincubated for 1 hr followed by irradiation with 10 Gy IR and measured after 6 days by MTT assay (reference value: 0.388); assay type: functional
Method in brief: (§1)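 FaDu or SCC-25 cells were grown in DMEM with 10% FBS at 37 °C and 5% CO2. They were seeded at 1000 cells/well in 96-well plates for 24 h, then dosed with compound (fresh DMSO stock diluted in medium) or vehicle. After 1 h, X-rays were given with a sliding 5 mm lead shield, so one plate held 0, 2.5, 5 and 10 Gy columns. After 6 days, MTT (0.5 mg/mL, 45 min) was added, then DMSO, and A570 was read. Values were normalised to the unirradiated vehicle control. Fractional inhibition = 1 − surviving fraction.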

SCC-25 [2] = assay: Synergistic antiproliferative activity against human SCC25 cells assessed as reduction in cell viability at 1 uM preincubated for 1 hr followed by irradiation with 5 Gy IR and measured after 6 days by MTT assay relative to control; details: SCC-25, light or radiation study
FaDu [3] = assay: Synergistic antiproliferative activity against human FADU cells assessed as combination index at 5 uM preincubated for 1 hr followed by irradiation with 10 Gy IR and measured after 6 days by MTT assay; assay type: functional
Method in brief: (§2)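 Combination index was calculated by the Chou–Talalay median-effect method from the 6-day MTT viability data of the single-plate compound/X-ray (2.5, 5, 10 Gy) design. CI < 1 denotes synergy, CI = 1 additivity and CI > 1 antagonism.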

FaDu [4] = assay: Synergistic antiproliferative activity against human FADU cells assessed as combination index at 0.5 uM preincubated for 1 hr followed by irradiation with 10 Gy IR and measured after 6 days by MTT assay; assay type: functional; method in brief: as §2
SCC-25 [5] = assay: Synergistic antiproliferative activity against human SCC25 cells assessed as combination index at 0.005 uM preincubated for 1 hr followed by irradiation with 10 Gy IR and measured after 6 days by MTT assay; assay type: functional; method in brief: as §2
FaDu [6] = assay: Synergistic induction of apoptosis in human FADU cells assessed as increase in caspase at 0.5 uM followed by irradiation with 5 Gy IR incubated for 48 hrs by luminescence based analysis; assay type: functional, cell-based
FaDu [7] = assay: Synergistic antiproliferative activity against human FADU cells assessed as reduction in cell viability at 1 uM preincubated for 1 hr followed by irradiation with 5 Gy IR and measured after 6 days by MTT assay relative to control; assay type: functional; details: light or radiation study; method in brief: as §1
SCC-25 [8] = assay: Synergistic antiproliferative activity against human SCC25 cells assessed as fractional inhibition at 5 uM preincubated for 1 hr followed by irradiation with 5 Gy IR and measured after 6 days by MTT assay (reference value: 0.133); assay type: functional
Method in brief: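 SCC-25 cells seeded 1000/well in 96-well plates in DMEM/10% FBS and left 24 h. Drug or vehicle added, then after 1 h X-irradiated to 2.5, 5 or 10 Gy on one plate using a shifted lead shield. Plates incubated 6 days, then MTT (0.5 mg/mL, 45 min), DMSO solubilisation, absorbance at 570 nm. Fractional inhibition = 1 − fraction of surviving cells.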

[9] = biological target: T1, Nuclear factor erythroid 2-related factor 2 (Homo sapiens) (UniProt Q16236); assay: Inhibition of Nrf2 in human FADU cells at 0.5 uM incubated for 48 hrs by immunofluorescence analysis; assay type: cell-based
T1 sequence (whole entry): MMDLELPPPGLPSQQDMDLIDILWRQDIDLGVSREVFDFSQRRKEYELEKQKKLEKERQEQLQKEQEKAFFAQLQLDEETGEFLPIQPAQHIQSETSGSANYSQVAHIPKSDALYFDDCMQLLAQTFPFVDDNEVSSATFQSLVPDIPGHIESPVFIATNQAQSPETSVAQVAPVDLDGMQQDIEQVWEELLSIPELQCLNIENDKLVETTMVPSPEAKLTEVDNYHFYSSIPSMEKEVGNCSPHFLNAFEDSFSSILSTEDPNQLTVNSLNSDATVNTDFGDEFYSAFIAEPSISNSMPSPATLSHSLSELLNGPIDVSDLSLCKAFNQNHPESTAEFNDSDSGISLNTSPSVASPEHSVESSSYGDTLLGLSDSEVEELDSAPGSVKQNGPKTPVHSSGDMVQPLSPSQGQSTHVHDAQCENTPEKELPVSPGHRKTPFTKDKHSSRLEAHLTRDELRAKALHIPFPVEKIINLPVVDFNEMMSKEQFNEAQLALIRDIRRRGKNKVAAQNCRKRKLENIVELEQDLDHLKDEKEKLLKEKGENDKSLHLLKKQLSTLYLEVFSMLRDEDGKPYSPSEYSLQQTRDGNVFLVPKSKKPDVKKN
Method in brief: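 FaDu cells received compound, 5 Gy IR, or both, and Nrf2 was imaged by immunofluorescence 48 h later.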

FaDu [10] = assay: Synergistic antiproliferative activity against human FADU cells assessed as reduction in colony formation unit followed by irradiation with 5 Gy IR and measured after 10 to 14 days by crystal violet staining based assay; assay type: functional, cell-based
FaDu [11] = assay: Synergistic antiproliferative activity against human FADU cells assessed as combination index at 0.05 uM preincubated for 1 hr followed by irradiation with 2.5 Gy IR and measured after 6 days by MTT assay; assay type: functional; method in brief: as §2
FaDu [12] = assay: Synergistic antiproliferative activity against human FADU cells assessed as fractional inhibition at 0.5 uM preincubated for 1 hr followed by irradiation with 5 Gy IR and measured after 6 days by MTT assay (reference value: 0.097); assay type: functional; method in brief: as §1
FaDu [13] = assay: Synergistic antiproliferative activity against human FADU cells assessed as fractional inhibition at 0.5 uM preincubated for 1 hr followed by irradiation with 2.5 Gy IR and measured after 6 days by MTT assay (reference value: 0.131); assay type: functional; method in brief: as §1
FaDu [14] = assay: Synergistic induction of cell cycle arrest in human FADU cells assessed as decrease in accumulation at G0/G1 phase at 0.5 uM followed irradiation with 5Gy IR incubated for 24 hrs by propidium iodide staining based flow cytometry; assay type: functional
Method in brief: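 FaDu or SCC-25 cells, untreated, given 5 Gy IR, drug, or drug plus 5 Gy. Cell-cycle distribution by propidium iodide staining and flow cytometry at 6 h and 24 h after treatment. G0/G1, S and G2/M fractions compared with control by t test.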

FaDu [15] = assay: Inhibition of cell migration in human FADU cells at 0.5 uM incubated for 12 and 24 hrs by microscopic analysis; assay type: functional, cell-based
Method in brief: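 Scratch assay: 10^5 cells/well were grown to confluence in 12-well plates, with mitomycin C to block proliferation. Cells were treated with compound for 24 h, with or without 5 Gy IR, then scratched with a pipette tip, washed with PBS and given fresh medium. Imaging was at 0, 6, 12 and 24 h. % migration = gap decrease relative to the 0 h gap.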

FaDu [16] = assay: Synergistic antiproliferative activity against human FADU cells assessed as fractional inhibition at 0.05 uM preincubated for 1 hr followed by irradiation with 5 Gy IR and measured after 6 days by MTT assay (reference value: 0.097); assay type: functional; method in brief: as §1
FaDu [17] = assay: Synergistic antiproliferative activity against human FADU cells assessed as fractional inhibition at 0.5 uM preincubated for 1 hr followed by irradiation with 10 Gy IR and measured after 6 days by MTT assay (reference value: 0.388); assay type: functional; method in brief: as §1

**Q.** `COc1ccc2c(c1)N(CCO)C1=C(C(=O)OC1)C2c1ccccc1` (stereo not drawn) was tested. Which “fractional inhibitory concentration index (FICI)” value (FaDu [1]) did it give?
**A.** 0.452

**Q.** What about the inhibition at 1 µM (SCC-25 [2]) of the same molecule?
**A.** 65%

**Q.** What about the CI (FaDu [3]) of the same molecule?
**A.** 0.314

**Q.** What about the CI (FaDu [4]) of the same molecule?
**A.** 0.319

**Q.** And the CI (SCC-25 [5])?
**A.** 1.021

**Q.** What about the Activity (FaDu [6]) of the same molecule?
**A.** Active

**Q.** What about the inhibition at 1 µM (FaDu [7]) of the same molecule?
**A.** 48%

**Q.** And the “fractional inhibitory concentration index (FICI)” value (SCC-25 [8])?
**A.** 0.728

**Q.** What about the inhibition [9] of the same molecule?
**A.** Active

**Q.** What about the inhibition (FaDu [10]) of the same molecule?
**A.** Dose-dependent effect

**Q.** What about the IC50 (FaDu [10]; light or radiation study) of the same molecule?
**A.** 496 nM

**Q.** And the CI (FaDu [11])?
**A.** 0.234

**Q.** What about the “fractional inhibitory concentration index (FICI)” value (FaDu [12]) of the same molecule?
**A.** 0.425

**Q.** And the “fractional inhibitory concentration index (FICI)” value (FaDu [13])?
**A.** 0.443

**Q.** What about the Activity (FaDu [14]) of the same molecule?
**A.** Active

**Q.** What about the inhibition (FaDu [15]) of the same molecule?
**A.** inactive

**Q.** And the “fractional inhibitory concentration index (FICI)” value (FaDu [16])?
**A.** 0.239

**Q.** And the “fractional inhibitory concentration index (FICI)” value (FaDu [17])?
**A.** 0.613

Reference: ChEMBL document CHEMBL4364341, “Radiosensitization of Head and Neck Squamous Cell Carcinoma (HNSCC) by a Podophyllotoxin” (ACS Med Chem Lett, 2019)
